Screening results deposited in PubChem by several laboratories.
EBI2 antag = blocks human EBI2 receptor beta-arrestin signaling; P32249; EBI2 beta-arrestin recruitment, luminescence, 7a,25-OHC stimulated; inhibition, % at 5 µM; 360,000 tested, 0.81% active; AID 651636; in the data active means inhibition above about 38%;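 further: enzyme fragment complementation signal reports receptor beta-arrestin coupling in cells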
MC4R barr agon = human MC4R agonism via beta-arrestin; P32245; U2OS MC4R beta-arrestin complementation, luminescence; percent of melanotan II response, DMSO zero; activation, % at 8.9 µM; 360,000 tested, 0.98% active;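 active means activation above a per-plate cutoff, the mean activation of sample wells on that plate plus 3 SD, cut at about 8% in these data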
Granule exo inh = blocks lytic granule exocytosis; TALL-104 LAMP-1 surface exposure, flow cytometry; cells stimulated with thapsigargin and PMA; inhibition, % at 10 µM; 360,000 tested, 0.66% active;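 active means inhibition above about 55%, limit read from the data; inconclusive means no clear call, values can overlap the other calls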
MC4R antagonist = blocks human MC4R cAMP signaling. P32245. MC4R-expressing cells, MTII-stimulated cAMP, LANCE TR-FRET. inhibition, % at 6.5 µM. 360,000 tested, 0.48% active;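 active means inhibition above its plate's cutoff, the mean of tested wells on that plate plus 3 SD, cut at about 29% in these data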
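Test system: U2OS cells stably expressing human melanocortin 4 receptor (MC4R); also added: Melanotan II challenge; compound: 6.5 µM single dose; timing: 30-min compound preincubation, 1-h Melanotan II challenge, 1-h detection, room temperature; signal: Eu-cAMP/anti-cAMP TR-FRET, emission 671 nm; repeats: one well per compound, no replicates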
Myeloid diff MLP = myeloid differentiation induction; ER-HoxA9 myeloid progenitors, lysozyme-GFP differentiation, flow cytometry; calls only at 10 µM; 360,000 tested, 1% active;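 active means normalized GFP-positive differentiation at or above the plate's own cutoff, the solvent-only control mean plus 3 SD; inconclusive means no clear call, values can overlap the other calls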;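 further: cells exposed to compound for four days before flow analysis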
MC4R barr ag = human MC4R beta-arrestin agonism confirmation; 2,400 tested, 31% active; activation, % at 8.9 µM; shares compounds with MC4R barr agon; U2OS MC4R beta-arrestin recruitment, luminescence; scaled DMSO 0%, Melanotan II 100%; AID 602192;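 active means mean activation across replicates above the hit cutoff set in the earlier primary screen, cut at about 8% in these data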
MOR-DOR barr ag = activates mu-delta opioid heterodimer, MC4R agonist counter-screen | shares compounds with MC4R barr agon | U2OS PathHunter beta-arrestin, beta-gal luminescence; percent of deltorphin B response, DMSO zero | activation, % at 9.2 µM | 2,400 tested, 5.8% active | AID 602194;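 active means mean activation across replicates exceeds the hit threshold derived in the earlier primary screen, cut at about 18% in these data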
Target sequence (P35372 whole entry, looked up): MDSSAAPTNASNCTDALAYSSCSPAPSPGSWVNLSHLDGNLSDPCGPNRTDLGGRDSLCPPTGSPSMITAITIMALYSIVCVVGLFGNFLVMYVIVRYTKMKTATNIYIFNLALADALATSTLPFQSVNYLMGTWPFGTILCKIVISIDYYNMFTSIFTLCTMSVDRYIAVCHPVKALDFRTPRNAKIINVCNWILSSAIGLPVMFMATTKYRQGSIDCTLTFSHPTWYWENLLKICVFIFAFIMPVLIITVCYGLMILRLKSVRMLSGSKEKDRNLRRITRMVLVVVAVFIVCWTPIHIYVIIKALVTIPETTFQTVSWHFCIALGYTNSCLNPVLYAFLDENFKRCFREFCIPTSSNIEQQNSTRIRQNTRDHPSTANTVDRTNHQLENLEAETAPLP
Target sequence (P41143 whole entry, looked up): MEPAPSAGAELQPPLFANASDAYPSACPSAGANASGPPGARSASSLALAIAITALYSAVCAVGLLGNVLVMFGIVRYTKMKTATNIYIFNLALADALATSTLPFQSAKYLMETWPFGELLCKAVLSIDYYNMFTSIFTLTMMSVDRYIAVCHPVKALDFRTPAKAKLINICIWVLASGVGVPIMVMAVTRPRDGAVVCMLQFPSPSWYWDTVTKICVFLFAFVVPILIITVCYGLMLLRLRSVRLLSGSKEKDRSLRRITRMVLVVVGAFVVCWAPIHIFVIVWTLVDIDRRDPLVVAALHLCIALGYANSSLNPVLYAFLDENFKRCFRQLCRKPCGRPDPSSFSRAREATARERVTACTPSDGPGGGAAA
EBI2 antag conf = confirmation of human EBI2 receptor antagonists; shares compounds with EBI2 antag; EBI2 beta-arrestin luminescence, 7a,25-OHC antagonism; inhibition, % at 5 µM; 2,400 tested, 29% active; AID 651997;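 active means inhibition of at least 50%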
EBI2 ag = activates EBI2, counter-screen for EBI2 antagonists | 2,400 tested, under 10 active | AID 652000 | EBI2-expressing cells, agonist mode, luminescence, 60 min; 0% vehicle, 100% 7α,25-dihydroxycholesterol control | shares compounds with EBI2 antag | activation, % at 5 µM;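 active means activation of at least 50%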
bGal cs = beta-galactosidase inhibition counter-screen; shares compounds with EBI2 antag; purified beta-galactosidase, luminescent Galacton Star, 15 min; inhibition, % at 5 µM; 2,400 tested, 1% active;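 active means replicate-average signal at least 3 plate SD below neutral wells, shown as high inhibition, flagging enzyme-inhibiting false positives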;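 further: higher means stronger loss of beta-gal luminescence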
Granule exo CP1 = lytic granule exocytosis inhibition; 1,500 tested, 11% active; inhibition, % at 10 µM; TALL-104 cells, LAMP-1 externalization, flow cytometry; stimulated with PMA plus thapsigargin; shares compounds with Granule exo inh; in the data active means inhibition above about 60%
Each line names hits and unclear results; the compound was inactive in the other large screens (follow-up assays come after a bar, where shown). Rows were chosen to be rich in hits. Some 3.7% of all compounds tested hit in one or more screens of this group.

CN(C)CCCN(C(=O)CCc1ccccc1)c1nc2ccc(Cl)cc2s1	MC4R barr agon 11, Granule exo inh 72 | MC4R barr ag 31 | MOR-DOR barr ag inactive | Granule exo CP1 inactive
CSCCC(NC(=O)c1cccc(C)c1)C(=O)OCC(=O)NC(=O)c1cccn1C (centres undefined)	none
CCCCOC(=O)Nc1nnc(/C=C/c2ccc(OC)cc2)s1	EBI2 antag 55, MC4R barr agon 21 | MC4R barr ag inactive | MOR-DOR barr ag inactive | EBI2 antag conf inactive | EBI2 ag inactive | bGal cs inactive
Cc1cccn2c(=O)c3cc(C(=O)NCCc4ccccc4)sc3nc12	MC4R barr agon 18, Granule exo inh 92 | MC4R barr ag 13 | MOR-DOR barr ag inactive | Granule exo CP1 inactive
O=C(COC(=O)Cn1cnc2ccccc2c1=O)Nc1cc(Cl)ccc1[N+](=O)[O-]	none
CCOC(=O)c1ccccc1NC(=O)CSc1nc(N)cc(=O)[nH]1	none
Cn1c(=O)c2c(nc(CN3CCN(Cc4ccccc4)CC3)n2Cc2cccc(Cl)c2)n(C)c1=O	none
CC(=O)N1CCCc2cc(S(=O)(=O)CCC(=O)Nc3cccc(C)c3C)ccc21	none
Cc1ccccc1Nc1nc(N)nc(COC(=O)c2c(C)noc2C)n1	none
COc1ccc(-c2cc(NC(C)=O)c3ncc(-c4ccccc4)n3c2)c(OC)c1	MC4R barr agon 32, Granule exo inh 94 | MC4R barr ag 37 | MOR-DOR barr ag inactive | Granule exo CP1 96
COc1ccc(Cn2c(SCc3ccccc3C)nc3cc(OC)c(OC)cc3c2=N)cc1	MC4R barr agon 26, Granule exo inh 96 | MC4R barr ag inactive | MOR-DOR barr ag 27 | Granule exo CP1 inactive
CCc1cc2cc(C)ccc2nc1SCC(=O)NC1CCCC1	MC4R barr agon 11, Granule exo inh 92, Myeloid diff MLP inconclusive | MC4R barr ag inactive | MOR-DOR barr ag inactive | Granule exo CP1 inactive
Cc1cc(C)c(CN2CCN(CCCn3cnc(C(=O)Nc4ccc(C)c(C)c4)n3)CC2)c(C)c1	MC4R barr agon 16, Granule exo inh 57 | MC4R barr ag 24 | MOR-DOR barr ag inactive | Granule exo CP1 inactive
CC1CCN(CCCNC(=O)c2ccc3c(=O)n(Cc4ccc(Cl)cc4)c(=S)[nH]c3c2)CC1	MC4R barr agon 13, Granule exo inh 71 | MC4R barr ag 9.9 | MOR-DOR barr ag inactive | Granule exo CP1 inactive
Cc1c(CN2CCC(CO)(CCOc3ccccc3)CC2)[nH]c2c(Cl)cccc12	MC4R barr agon 22, Granule exo inh 92 | MC4R barr ag 19 | MOR-DOR barr ag inactive | Granule exo CP1 inactive
C=CCNc1nc(Nc2ccc([N+](=O)[O-])cc2)nc(N2CCCC2)n1	none
COc1ccc(S(=O)(=O)N2CCc3ccccc32)cc1C(=O)N(CC(C)C)C1CCS(=O)(=O)C1 (centres undefined)	none
N#C/C(=C/c1ccc(N2CCOCC2)o1)c1nc2ccccc2[nH]1	none
COc1cccc(/C=C2\SC(=S)N(c3cccnc3)C2=O)c1OC	none
COc1cccc(-c2cnc3c(NC(C)=O)cc(-c4ccccc4OC)cn23)c1	MC4R barr agon 22, Granule exo inh 76 | MC4R barr ag 15 | MOR-DOR barr ag inactive | Granule exo CP1 94
Cc1cccc(S(=O)(=O)Nc2ccc(-c3nc4ccc(C)cc4s3)cc2)c1	MC4R barr agon 16, Granule exo inh 75 | MC4R barr ag inactive | MOR-DOR barr ag inactive | Granule exo CP1 inactive
